Assay [1] concerns the target T1, Transient receptor potential cation channel subfamily V member 1 (Homo sapiens, UniProt Q8NER1). Description: Agonist activity at human TRPV1 expressed in HEK293 cells assessed as increase in intracellular Ca2+ concentration by Fluo-4-AM dye based spectrofluorimetry relative to ionomycin. It counts as cell-based. The procedure, abridged:
(§1)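 Same stably transfected HEK293 Fluo-4 calcium assay: human TRPV1, rat TRPM8. Tyrode's buffer pH 7.4, 25 °C, ex 488/em 516 nm. Efficacy is the compound-evoked [Ca2+]i rise normalized to the maximal Ca2+ influx from 4 µM ionomycin. Means of at least 3 determinations.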

Assay [2] deals with Transient receptor potential cation channel subfamily M member 8 (Rattus norvegicus) (UniProt Q8R455). Briefly: Agonist activity at rat TRPM8 expressed in HEK293 cells assessed as increase in intracellular Ca2+ concentration by Fluo-4-AM dye based spectrofluorimetry relative to ionomycin. Type of assay: cell-based. The procedure, abridged: as §1
Sequence of Transient receptor potential cation channel subfamily M member 8 (Rattus norvegicus) (Q8R455 whole entry, looked up): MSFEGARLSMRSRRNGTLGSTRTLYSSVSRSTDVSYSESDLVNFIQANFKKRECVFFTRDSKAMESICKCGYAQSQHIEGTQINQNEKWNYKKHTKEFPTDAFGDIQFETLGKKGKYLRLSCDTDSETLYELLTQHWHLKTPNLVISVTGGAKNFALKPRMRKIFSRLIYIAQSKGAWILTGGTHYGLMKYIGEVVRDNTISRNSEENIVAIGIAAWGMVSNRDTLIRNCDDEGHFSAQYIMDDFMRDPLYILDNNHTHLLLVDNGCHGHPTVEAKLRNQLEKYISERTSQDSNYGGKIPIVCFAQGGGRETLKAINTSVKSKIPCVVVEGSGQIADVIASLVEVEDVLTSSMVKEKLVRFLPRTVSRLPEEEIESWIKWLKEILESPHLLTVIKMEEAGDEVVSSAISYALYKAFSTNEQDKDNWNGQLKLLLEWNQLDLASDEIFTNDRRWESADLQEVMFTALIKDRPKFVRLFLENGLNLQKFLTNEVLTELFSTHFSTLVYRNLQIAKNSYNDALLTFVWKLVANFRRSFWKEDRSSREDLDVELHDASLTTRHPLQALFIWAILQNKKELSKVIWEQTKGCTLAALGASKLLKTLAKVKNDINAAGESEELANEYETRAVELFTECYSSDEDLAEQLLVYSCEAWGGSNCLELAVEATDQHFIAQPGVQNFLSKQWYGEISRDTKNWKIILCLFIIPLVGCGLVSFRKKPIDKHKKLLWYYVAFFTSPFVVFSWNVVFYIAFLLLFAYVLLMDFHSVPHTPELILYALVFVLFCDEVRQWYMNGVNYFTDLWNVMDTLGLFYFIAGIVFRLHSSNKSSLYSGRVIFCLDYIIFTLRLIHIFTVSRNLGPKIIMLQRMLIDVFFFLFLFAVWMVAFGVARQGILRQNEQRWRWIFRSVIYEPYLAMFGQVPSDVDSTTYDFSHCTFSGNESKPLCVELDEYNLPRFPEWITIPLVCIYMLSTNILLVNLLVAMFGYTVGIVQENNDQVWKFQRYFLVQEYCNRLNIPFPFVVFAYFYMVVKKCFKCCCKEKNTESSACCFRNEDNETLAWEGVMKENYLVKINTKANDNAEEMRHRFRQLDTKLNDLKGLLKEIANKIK
Assay [3] deals with T2, Transient receptor potential cation channel subfamily A member 1 (Rattus norvegicus, UniProt Q6RI86). Description: Antagonist activity against rat TRPA1 expressed in HEK293 cells assessed as inhibition of AITC-induced increase in intracellular Ca2+ concentration by Fluo-4-AM dye based spectrofluorimetry. It counts as cell-based.
T2 sequence (Q6RI86 whole entry): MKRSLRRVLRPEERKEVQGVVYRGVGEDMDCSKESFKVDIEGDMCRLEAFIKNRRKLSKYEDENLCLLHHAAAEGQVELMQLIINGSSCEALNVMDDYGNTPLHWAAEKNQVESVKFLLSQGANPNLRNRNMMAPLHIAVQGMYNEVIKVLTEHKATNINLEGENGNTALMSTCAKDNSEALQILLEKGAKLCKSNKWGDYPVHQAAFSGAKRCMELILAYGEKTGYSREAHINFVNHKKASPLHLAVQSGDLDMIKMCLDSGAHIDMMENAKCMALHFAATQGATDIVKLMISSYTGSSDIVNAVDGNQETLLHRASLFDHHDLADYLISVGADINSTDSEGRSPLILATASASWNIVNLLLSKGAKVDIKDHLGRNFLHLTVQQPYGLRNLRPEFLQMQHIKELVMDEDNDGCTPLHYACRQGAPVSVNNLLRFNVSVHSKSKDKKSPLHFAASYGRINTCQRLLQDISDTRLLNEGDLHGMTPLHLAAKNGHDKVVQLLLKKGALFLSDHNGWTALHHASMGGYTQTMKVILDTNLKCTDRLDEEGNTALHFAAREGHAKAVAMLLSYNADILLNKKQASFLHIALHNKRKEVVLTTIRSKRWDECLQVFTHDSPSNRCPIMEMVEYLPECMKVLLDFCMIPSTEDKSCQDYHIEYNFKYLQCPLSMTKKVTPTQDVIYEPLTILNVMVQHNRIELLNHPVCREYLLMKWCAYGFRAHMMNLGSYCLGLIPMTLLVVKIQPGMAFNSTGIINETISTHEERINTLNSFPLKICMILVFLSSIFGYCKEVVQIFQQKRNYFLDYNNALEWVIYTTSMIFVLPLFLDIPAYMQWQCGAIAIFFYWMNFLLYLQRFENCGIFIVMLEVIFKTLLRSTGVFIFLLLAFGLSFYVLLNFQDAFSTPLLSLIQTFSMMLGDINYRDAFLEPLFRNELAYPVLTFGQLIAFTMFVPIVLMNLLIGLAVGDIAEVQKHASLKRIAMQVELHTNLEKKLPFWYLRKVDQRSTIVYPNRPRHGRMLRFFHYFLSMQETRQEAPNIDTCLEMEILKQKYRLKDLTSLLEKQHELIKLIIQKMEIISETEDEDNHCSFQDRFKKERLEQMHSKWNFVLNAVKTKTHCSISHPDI
The target in assay [4] is T1, Transient receptor potential cation channel subfamily V member 1. Description: Antagonist activity against human TRPV1 expressed in HEK293 cells assessed as inhibition of capsaicin-induced increase in intracellular Ca2+ concentration by Fluo-4-AM dye based spectrofluorimetry. It counts as cell-based.
Assay [5] has the same target. Briefly: Agonist activity at human TRPV1 expressed in HEK293 cells assessed as increase in intracellular Ca2+ concentration by Fluo-4-AM dye based spectrofluorimetry. It counts as cell-based. The procedure, abridged: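 HEK293 stably expressing human TRPV1 or rat TRPM8, grown in EMEM with non-essential amino acids, 10% FBS, 2 mM glutamine, 37 °C, 5% CO2. Fluo-4-AM loaded 1 h at room temperature; cells in Tyrode's buffer pH 7.4, about 100,000 per stirred cuvette. Fluorescence (ex 488/em 516 nm) read at 25 °C before and after various compound concentrations. EC50 from sigmoidal variable-slope fit; at least 3 determinations.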

The target in assay [6] is Transient receptor potential cation channel subfamily M member 8 (Rattus norvegicus, UniProt Q8R455). Briefly: Antagonist activity against rat TRPM8 expressed in HEK293 cells assessed as inhibition of icilin-induced increase in intracellular Ca2+ concentration by Fluo-4-AM dye based spectrofluorimetry. Type of assay: cell-based.
Sequence of Transient receptor potential cation channel subfamily M member 8 (Rattus norvegicus, UniProt Q8R455) (Q8R455 whole entry): as the sequence (Q8R455 whole entry, looked up) above
Assay [7] concerns the target T2, Transient receptor potential cation channel subfamily A member 1. Description: Agonist activity at rat TRPA1 expressed in HEK293 cells assessed as increase in intracellular Ca2+ concentration by Fluo-4-AM dye based spectrofluorimetry. Type of assay: cell-based.
Assay [8] concerns the target Transient receptor potential cation channel subfamily A member 1 (Homo sapiens) (UniProt O75762). Description: Antagonist activity against TRPA1 (unknown origin) assessed as reduction in H2O2-induced receptor activation at 400 uM.
Assay [9] concerns the target T3, Transient receptor potential cation channel subfamily M member 8 (Homo sapiens, UniProt Q7Z2W7). Briefly: Agonist activity at TRPM8 (unknown origin).
Assay [10] deals with T3, Transient receptor potential cation channel subfamily M member 8. Briefly: Agonist activity at TRPM8 (unknown origin) relative to untreated control.

This is an account of results in ChEMBL document CHEMBL3352014, “Effect of acyclic monoterpene alcohols and their derivatives on TRP channels” (Bioorg Med Chem Lett, 2014).

T1 sequence (Q8NER1 whole entry): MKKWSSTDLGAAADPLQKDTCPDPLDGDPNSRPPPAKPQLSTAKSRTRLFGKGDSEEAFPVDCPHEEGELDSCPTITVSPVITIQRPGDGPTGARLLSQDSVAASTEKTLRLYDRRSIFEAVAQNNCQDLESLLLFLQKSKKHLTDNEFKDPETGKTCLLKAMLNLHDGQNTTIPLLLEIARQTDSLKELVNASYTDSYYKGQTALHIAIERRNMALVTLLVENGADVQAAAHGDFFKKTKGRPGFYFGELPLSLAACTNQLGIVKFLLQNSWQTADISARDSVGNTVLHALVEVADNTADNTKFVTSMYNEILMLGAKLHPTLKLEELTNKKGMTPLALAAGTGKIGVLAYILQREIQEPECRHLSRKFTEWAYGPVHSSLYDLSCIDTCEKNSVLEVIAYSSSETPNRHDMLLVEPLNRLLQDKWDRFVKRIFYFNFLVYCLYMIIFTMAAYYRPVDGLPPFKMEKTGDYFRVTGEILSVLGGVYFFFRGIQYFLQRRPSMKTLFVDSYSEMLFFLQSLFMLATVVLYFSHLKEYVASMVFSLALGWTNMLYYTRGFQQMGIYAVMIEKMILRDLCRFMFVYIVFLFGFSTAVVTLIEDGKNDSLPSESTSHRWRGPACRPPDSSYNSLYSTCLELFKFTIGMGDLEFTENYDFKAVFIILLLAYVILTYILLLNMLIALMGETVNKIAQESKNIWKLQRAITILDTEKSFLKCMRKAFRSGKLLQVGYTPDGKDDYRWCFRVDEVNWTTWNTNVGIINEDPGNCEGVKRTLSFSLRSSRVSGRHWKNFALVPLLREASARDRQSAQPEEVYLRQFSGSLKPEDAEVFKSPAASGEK
Sequence of Transient receptor potential cation channel subfamily A member 1 (Homo sapiens) (O75762 whole entry): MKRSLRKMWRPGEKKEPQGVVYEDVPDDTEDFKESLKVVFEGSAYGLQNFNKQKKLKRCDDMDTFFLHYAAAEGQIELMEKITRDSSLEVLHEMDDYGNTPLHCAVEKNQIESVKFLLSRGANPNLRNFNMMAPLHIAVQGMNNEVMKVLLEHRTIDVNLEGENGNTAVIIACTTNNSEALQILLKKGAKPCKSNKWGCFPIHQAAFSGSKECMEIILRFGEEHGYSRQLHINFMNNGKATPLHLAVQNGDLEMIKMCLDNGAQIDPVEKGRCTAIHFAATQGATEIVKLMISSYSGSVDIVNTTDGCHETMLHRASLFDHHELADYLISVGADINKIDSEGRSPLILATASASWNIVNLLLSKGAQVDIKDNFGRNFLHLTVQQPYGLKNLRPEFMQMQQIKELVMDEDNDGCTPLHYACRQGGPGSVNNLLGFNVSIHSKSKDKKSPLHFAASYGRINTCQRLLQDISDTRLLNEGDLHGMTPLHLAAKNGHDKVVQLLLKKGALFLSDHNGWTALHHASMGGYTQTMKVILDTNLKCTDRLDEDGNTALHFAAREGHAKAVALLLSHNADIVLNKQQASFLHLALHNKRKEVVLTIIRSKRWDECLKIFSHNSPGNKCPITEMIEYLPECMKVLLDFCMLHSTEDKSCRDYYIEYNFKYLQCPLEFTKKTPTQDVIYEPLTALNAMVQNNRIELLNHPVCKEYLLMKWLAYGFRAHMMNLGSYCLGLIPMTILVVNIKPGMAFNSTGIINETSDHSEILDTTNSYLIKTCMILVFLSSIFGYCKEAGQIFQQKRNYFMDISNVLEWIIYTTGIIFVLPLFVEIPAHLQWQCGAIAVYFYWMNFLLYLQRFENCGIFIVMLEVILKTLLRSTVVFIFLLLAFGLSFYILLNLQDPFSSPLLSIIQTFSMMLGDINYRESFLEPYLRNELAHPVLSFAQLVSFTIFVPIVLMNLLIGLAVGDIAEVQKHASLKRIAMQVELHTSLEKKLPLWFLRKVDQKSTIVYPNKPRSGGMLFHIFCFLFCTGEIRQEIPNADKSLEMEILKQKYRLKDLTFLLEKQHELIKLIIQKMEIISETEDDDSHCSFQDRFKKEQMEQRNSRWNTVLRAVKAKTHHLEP

A word on the IC50: it is the concentration that inhibits the measured activity by half. Broadly, the EC50 is the concentration giving half of the maximal effect. As to `COc1ccc(CC(=O)OC/C=C(\C)CCC=C(C)C)cc1`, the figures for the Efficacy in assay [1] and in assay [2] were 13.2% and less than 10%, respectively. The results for the IC50 in assay [3], in assay [4] and in assay [6] were 0.38 µM, greater than 100 µM and greater than 100 µM, respectively. In addition, the EC50 in [5] is 8 µM; in [7] it was 0.51 µM.
For the molecule `CC(C)=CCC/C(C)=C/COC(=O)CCc1ccccc1`, the Efficacy in assay [1] was 27.7%; in [2], less than 10%. For the same molecule, the IC50 in [3] is 0.17 µM; in [4], greater than 100 µM; in assay [6] it was greater than 100 µM. Further, the EC50 turned out to be 4 µM in assay [5] and 0.39 µM in assay [7].
Broadly, the inhibition is the drop in the measured response relative to a control, in per cent. `CC(=O)OCCC(C)CCC=C(C)C` (stereo unspecified) [CITRONELLYL ACETATE]: the Efficacy in assay [1] and in [2] was less than 10% in each case. In addition, the IC50 in assay [3], in assay [4] and in assay [6] was greater than 100 µM each time. The inhibition in assay [8] was determined as 70%. Moreover, the 50% effective concentration (EC50) in assay [7] was determined as 12.2 µM.
Take `CC(C)=CCC/C(C)=C/CNC(=O)Nc1cccc(Cl)c1`: the Efficacy in assay [1] was 21.2%; in assay [2], less than 10%. Further, the IC50 in assay [3] was 0.48 µM; in assay [4], 0.71 µM; in [6] it was greater than 100 µM. In addition, the EC50 is 2.5 µM in assay [5] and 0.61 µM in assay [7].
`CC(C)=CCC/C(C)=C\CNC(=O)NC1CCCCC1`: the Efficacy in assay [1] was 50.1%; in assay [2] it was less than 10%. Further, the 50% inhibitory concentration (IC50) in assay [3] is 4.4 µM; in assay [4], 15.7 µM; in assay [6], 30 µM. Besides, the figures for the EC50 in assay [5] and in [7] were 8.9 µM and 2.65 µM, respectively.
As for `CC(C)=CCC/C(C)=C/CO` [GERANIOL], the results for the Efficacy in [1], in assay [2] and in assay [10] were less than 10%, less than 10% and 28%, respectively. For the same molecule, the IC50 in assay [3], in assay [4] and in assay [6] was greater than 100 µM each time. This molecule also showed an EC50 in assay [9] of 5900 µM.
As to `CC(C)=CCC/C(C)=C/CNC(=O)Cc1ccc(Cl)cc1`, the Efficacy in [1] is 57.5%; in assay [2], less than 10%. For the same molecule, the IC50 in assay [3] was 1.4 µM; in assay [4], 0.89 µM; in assay [6] it was 3.8 µM. Further, the EC50 in assay [5] worked out at 1.1 µM; in assay [7], 1.2 µM.
As for `CC(C)=CCC/C(C)=C/CNC(=O)Oc1ccc(C(C)(C)C)cc1`, the Efficacy in [1] is 22.4%; in assay [2] it was less than 10%. The IC50 was determined as 0.038 µM in assay [3], 92.3 µM in [4] and 86.5 µM in assay [6]. For the same molecule, the EC50 in [5] was 10.7 µM; in assay [7], 0.045 µM.
As for `CC(C)=CCC/C(C)=C\COC(=O)Nc1ccc(C(C)(C)C)cc1`, the values for the Efficacy in assay [1] and in [2] were 24% and less than 10%, respectively. Also, the IC50 in assay [3] was 0.29 µM; in [4], 74.6 µM; in [6] it was greater than 100 µM. For the same molecule, the concentration giving a half-maximal response (EC50) in assay [5] stood at 7.8 µM; in [7], 0.041 µM.
On to `CC(C)=CCC/C(C)=C/CNC(=O)Nc1ccc(C(C)(C)C)cc1`, for which the values for the Efficacy in assay [1] and in [2] were 21.9% and less than 10%, respectively. Also, the IC50 in [3] was 0.57 µM; in assay [4] it was 76.8 µM; in assay [6] it was greater than 100 µM. In addition, the EC50 in [5] turned out to be 8.7 µM; in [7], 0.092 µM.
As to `CC(C)=CCC/C(C)=C/CNC(=O)NC1CCCCC1`, the Efficacy in assay [1] was 36%; in assay [2], less than 10%. Also, the IC50 is 11.8 µM in assay [3], 9.9 µM in assay [4] and greater than 100 µM in [6]. Besides, the results for the concentration giving a half-maximal response (EC50) in [5] and in assay [7] were 4.8 µM and 4.9 µM, respectively.
For `CC(C)=CCC/C(C)=C/COC(=O)c1ccc(C)cc1`, the Efficacy was 17.6% in [1] and less than 10% in [2]. The IC50 in [3] was 1 µM; in assay [4], greater than 100 µM; in [6], greater than 100 µM. The values for the EC50 in assay [5] and in assay [7] were 6 µM and 0.33 µM, respectively.
Consider `CC(C)=CCC/C(C)=C\CNC(=O)Oc1ccc(C(C)(C)C)cc1`, for which the Efficacy was 15.8% in assay [1] and less than 10% in [2]. In addition, the IC50 in assay [3] is 0.029 µM; in assay [4] it was greater than 100 µM; in assay [6] it was greater than 100 µM. For the same molecule, the EC50 in assay [5] is 6.5 µM; in assay [7], 0.018 µM.
